Test results taken from ChEMBL document CHEMBL1125545, “4-Methyl-3-(arylsulfonyl)furoxans: a new class of potent inhibitors of platelet aggregation” (J Med Chem, 1992).

Species on record: Homo sapiens
Test: Inhibition of arachidonic acid (AA) induced human platelet aggregation.
Type: functional
Procedure, shortened: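 Human PRP (pH 7.6; 200g, 15 min at room temperature) with platelet counts matched. Compound in DMSO-ethanol given 5 min before 1 mM arachidonic acid, with a solvent control. Aggregation followed by Born light-transmission aggregometry, IC50 derived from the aggregation traces. At least four repeats, each with platelets from a different donor.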

IC50: 1 µM
Substance: SODIUM NITROPRUSSIDE
